Laboratory results as given in PubChem BioAssay AID588746 (Vanderbilt Specialized Chemistry Center, 2011).
Values belong to the molecule of their own block, whether it stands above or below them. The source made the active and inactive calls.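 How the source made its calls: active means a clear concentration-dependent response in the calcium flux assay, with a fitted half-maximal potency; inactive means the rest.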

Molecular target: Muscarinic acetylcholine receptor M2 (Homo sapiens) (UniProt P08172)
Test: M2 positive allosteric modulation, counter-screen, dose response, counter-screen, human, CHO Gqi5 cells, calcium fluorescence (AID 588746)
Conditions: CHO hM2/Gqi5 calcium mobilization, Fluo-4 fluorescence
Method in brief: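 System: hM2/Gqi5 CHO cells | Reagent: ACh EC20 then ACh EC80 | Incubation: 144 s compound pretreatment, 86 s EC20–EC80 gap, 37 °C | Technique: Fluo-4 calcium kinetic read | Benchmarks: 1 mM ACh maximum | Measure: Baseline-corrected calcium signal as percent of 1 mM ACh maximum, logistic-fit EC50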

Muscarinic acetylcholine receptor M2 (Homo sapiens), sequence (P08172 whole entry, looked up): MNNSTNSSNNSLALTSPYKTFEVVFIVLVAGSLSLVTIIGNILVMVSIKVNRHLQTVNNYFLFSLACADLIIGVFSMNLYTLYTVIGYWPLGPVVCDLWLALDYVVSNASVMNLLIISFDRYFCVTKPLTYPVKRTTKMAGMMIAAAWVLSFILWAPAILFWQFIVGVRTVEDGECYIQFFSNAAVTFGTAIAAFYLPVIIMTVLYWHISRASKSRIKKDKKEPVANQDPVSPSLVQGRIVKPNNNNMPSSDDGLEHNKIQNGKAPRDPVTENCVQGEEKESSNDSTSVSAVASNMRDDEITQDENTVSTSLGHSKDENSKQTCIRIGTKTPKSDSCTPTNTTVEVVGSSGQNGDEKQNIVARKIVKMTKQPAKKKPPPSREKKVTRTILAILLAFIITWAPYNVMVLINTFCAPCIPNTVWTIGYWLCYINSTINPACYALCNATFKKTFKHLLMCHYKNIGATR

SMILES: Cc1nc2sc(C(=O)NCc3ccc4c(c3)OCO4)c(N)c2c(C)c1Cl
percent of ACh max response (at 36.8 µM (top of the series)): inactive

SMILES: Cc1nc2sc(C(=O)NCc3nccs3)c(N)c2c(C)c1Cl
percent of ACh max response (at 30 µM (top of the series)): inactive

SMILES: Cc1nc2sc(C(=O)NCc3cccc(F)c3F)c(N)c2c(C)c1Cl
percent of ACh max response (at 30 µM (top of the series)): inactive

SMILES: Cc1nc2sc(C(=O)NC3CC3)c(N)c2c(C)c1Cl
EC50: 548 nM

Continued, values first:

percent of ACh max response (at 45.3 µM (top of the series)): inactive
SMILES: Cc1nc2sc(C(=O)NCc3ccncc3)c(N)c2c(C)c1Cl

percent of ACh max response (at 30 µM (top of the series)): inactive
SMILES: Cc1nc2sc(C(=O)NCCc3ccncc3)c(N)c2c(C)c1Cl

percent of ACh max response (at 30 µM (top of the series)): inactive
SMILES: Cc1nc2sc(C(=O)NCc3ccncn3)c(N)c2c(C)c1Cl

percent of ACh max response (at 37.4 µM (top of the series)): inactive
SMILES: Cc1nc2sc(C(=O)NCc3ccccc3)c(N)c2c(C)c1Cl

percent of ACh max response (at 45.3 µM (top of the series)): inactive
SMILES: Cc1nc2sc(C(=O)NCc3cccnc3)c(N)c2c(C)c1Cl
